# Insulin prom act = TRM-6 insulin promoter activation | actives 0.81% (n = 130,000) | activation, % at 2 µM | TRM-6 cells (human fetal islet line), insulin promoter eGFP reporter, imaging; plate-scaled: unstimulated 0, stimulated control 100 | AID 1296;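 active = activation at 2 µM above a set limit, confirmed on inspection of the cell images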;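 also: share of cells whose green reporter signal exceeds an intensity cutoff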
#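 System – TRM-6 insulin promoter–eGFP reporter cells · Probe or stimulus – 0.75 µM tamoxifen as reporter inducer · Dosing – single-point 2 µM compound dose · Incubation – tamoxifen pre-incubation 15 h overnight, then compound exposure 48 h at 37 °C · Measured by – fixed-cell fluorescence microscopy, eGFP plus Hoechst · Evaluation – percent GFP-positive cells normalized to per-plate controls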
# The depositor's hits bear a star. Shown is part of a subset that was picked to be rich in hits.
SMILES,Insulin prom act
CCCOc1ccc(OC(=O)c2ccc(Br)o2)cc1,-9.1
O=C(c1cc(Sc2cccc(Cl)c2)nc2ccccc12)N1CCN(c2ccccn2)CC1,136.4
CNc1nc(C(=O)O)nc(N2CCOCC2)n1,272.2
CC(=NCCCNC1CCCCC1)C1=C(O)CC(C)(C)CC1=O,89.5*
CCOC(=O)C1CCCN(CCC(=O)Nc2cccc(F)c2)C1 (configuration not stated),-9.4
CCC(=O)Nc1ccnc(-c2cccnc2)n1,0.0
COc1ccc(OC)c(S(=O)(=O)Nc2ccc(O)c3ccccc23)c1,450.0*
O=C(Cc1ccccc1)NCC1CCCO1 (configuration not stated),3.1
O=C(N/N=C/C1=C(N2CCOCC2)C(=C\c2ccccc2)/CC1)Nc1ccccc1,6.5
CC(=O)NC1=NN(C(C)=O)C(c2ccc(F)cc2)S1 (configuration not stated),-83.3
COc1ccc(N2CCN(C(=O)c3c(C)nn(-c4ccccc4)c3C)CC2)cc1,8.3
O=C(Cn1cc(C(=O)c2ccco2)c2ccccc21)NCc1ccco1,97.3*
CCOC(=O)CCC(=O)c1c(C)oc2ccc(OC)cc12,50.0
COc1ccc(C2C(C(=O)N3CCN(C)CC3)c3cc(OC)c(OC)cc3C(=O)N2C)cc1 (configuration not stated),0.0
N#Cc1c(NC(=S)NC(=O)c2ccccc2)sc2c1CCN(CCc1ccccc1)C2,270.4*
CC(C)[C@H](NC(N)=O)C(=O)NCCc1ccc(Cl)cc1Cl,-5.9
Cc1[nH]nc(-c2ccc(O)c(C)c2O)c1-c1cnn(-c2ccccc2)c1,154.5
Clc1ccc(-c2nnc(-c3ccccc3)o2)c(Cl)c1,115.4
Cc1nc2sc(C(=O)OC(C)C)c(N)c2c(C)c1C,-100.0
Cc1ccc(CCNC(=O)C2CCN(c3nn4c(=O)cc(C)nc4s3)CC2)cc1,107.7
Cc1ccc(C2C(C#N)=C(N)SC(N)=C2C#N)c(C)c1,-3.8
CCCOc1ccc(NC(=O)CC2C(=O)N(Cc3ccccc3)C(=S)N2Cc2cccs2)cc1 (configuration not stated),-7.1
CCOC(=O)c1cnc(SCC(=O)Nc2ccc(NC(=O)CC)c(OC)c2)nc1N,-7.1
O=C(c1ccccn1)N(Cc1ccco1)C1(C(=O)NC2CCCC2)CCCCC1,80.6*
Cc1cccc(S(=O)(=O)NCCC(=O)OCC(=O)Nc2ccc(C#N)cc2)c1,-9.8
SMILES,Insulin prom act
CCOc1ccc(S(=O)(=O)NN)cc1,2.7
Cc1cccc(NC(=O)CSc2ccc(C(N)=O)cc2[N+](=O)[O-])c1C,-8.1
COc1cc(/C=N\Nc2nc3ccccc3o2)cc(OC)c1OC,468.8*
COC(=O)C1=C(C)NC(=O)NC1c1ccc(-c2ccc(F)cc2)o1 (configuration not stated),-5.6
COc1ccc(/C=C2\CC/C(=C\c3ccc(OC)c(OC)c3)C2=O)cc1OC,-8.3
O=C(NC(Cc1ccccc1)c1ccc2c(c1)OCCCO2)c1ccc(F)cc1 (configuration not stated),0.0
O=C(O)C1CCCCC1C(=O)NCc1ccc2c(c1)OCO2 (configuration not stated),-7.1
CCOC(=O)Cn1c(C)nc2c(C(=O)OCC)sc(C)c2c1=O,76.3*
COc1cc(C2NC(=O)C(C#N)=C(S)N2c2ccccc2)ccc1OC(C)C (configuration not stated),191.9
O=C(Cn1nc(C(F)(F)F)c2c1CCC2)NC1CCCCC1,-8.3
COc1ccc(S(=O)(=O)Nc2ccc(F)c(Cl)c2)cc1OC,0.0
COc1ccc(CCNC(=O)c2c(C)noc2C)cc1,0.0
CN(CC(=O)Nc1ccc(S(=O)(=O)N2CCCC2)cc1)CC(=O)Nc1cccc(F)c1,220.0*
Cc1cc(NC(=O)CSc2nc(-c3ccccc3)cs2)no1,103.4
Cc1nc2c(C(=O)NCCC(C)C)c[nH]n2c(=O)c1Cc1ccccc1F,0.0
Cc1ccc(C(=O)COC(=O)CNC(=O)c2cccs2)cc1C,-4.3
CCOC(=O)/C(C#N)=C1/C=CN(Cc2ccccc2)C=N1,-6.1
CCN1/C(=C/c2ccc3cc(C)ccc3[n+]2C)Sc2ccc3sccc3c21,376.2*
O=C1/C(=C\c2ccco2)SC(=S)N1Cc1ccccc1,150.0*
CCn1c(SC/C=C/c2ccccc2)nnc1-c1cccs1,190.9
O=C(Nc1ccc2c(c1)OCO2)c1ccc(CN2CCOCC2)cc1,8.3
COc1cccc(NC(=O)C2C3C=CC4(O3)C2C(=O)N(C(C)C)C4C(=O)NC2CCCCC2C)c1 (configuration not stated),-28.6
CSC1=NCCN1C(=O)Cc1ccc(-c2ccccc2)cc1,9.5
O=C(NCc1ccccc1)c1ccc(COCC(F)(F)F)o1,5.6
CCOC(=O)N1CCN(S(=O)(=O)c2ccc3c(c2)SC(C)C(=O)N3)CC1 (configuration not stated),9.4
SMILES,Insulin prom act
CC(=O)Nc1ccc(OCC(O)CN2C(C)(C)CC(O)CC2(C)C)cc1 (configuration not stated),3.3
CCc1ccc(C2=NN(CCC(=O)NC(C)CCc3ccccc3)C(=O)CC2)cc1 (configuration not stated),107.1
CC(=O)N1CCCc2cc(S(=O)(=O)N3CCC(C)CC3)ccc21,0.0
Cc1ccc(C)n1-c1sccc1C(=O)O,6.7
CC(C)CCNC(=O)[C@@H](NC(=O)c1c(F)cccc1F)C(C)C,94.2*
c1cnc(N2CCN(Cc3ccc4c(c3)OCO4)CC2)nc1,313.6*
O=C(Nc1cccnc1)c1ccc(COc2ccccc2Cl)o1,0.0
CCOc1ccc(C2N(c3cc(C)on3)C(=O)C3CCCN32)cc1OC (configuration not stated),120.0*
CCOC(=O)c1ccc(NC(=O)Cn2ncc(Cl)c(Cl)c2=O)cc1,170.3
Cc1c(NC(=O)CN2CCCc3ccccc32)c(=O)n(-c2ccccc2)n1C,0.0
Cc1ccccc1N1C(=O)CC1(C#N)c1ccc(OCc2ccccc2)cc1 (configuration not stated),9.7
CC(C)C(NC(=O)C12CC3CC(CC(C3)C1)C2)C(=O)N/N=C/C1=C(N2CCOCC2)C(=C\c2ccc([N+](=O)[O-])cc2)/CC1 (configuration not stated),175.9
Cc1ccc(C)c(C(=O)Cn2ncc(Cl)c(Cl)c2=O)c1,269.2
O=C(NCC1CCCO1)c1cc(-c2ccc(Cl)cc2Cl)on1 (configuration not stated),85.7*
Nc1nc2nc(-c3ccc(OCc4ccccc4)cc3)cc(C(F)(F)F)n2n1,-3.4
COc1ccc(NC(=O)Cn2cnc3c(nnn3-c3ccc(C)cc3)c2=O)cc1,-5.3
O=C(N1CCCCCC1)N1CCN(S(=O)(=O)N2CCCCC2)CC1,0.0
N#Cc1c2c(c(=S)n(-c3ccccc3)c1N)CCCC2,273.3*
Cc1ccc(NC(=O)CCSCCC(=O)Nc2ccc(C)c(C)c2)cc1C,2.6
CCCN1C=CC(=C/C=C(\C#N)C(=O)OCC)C=C1,141.0*
O=C(Cn1cc(C(=O)C(F)(F)F)c2ccccc21)NCc1ccco1,5.6
COc1ccc(Cl)cc1S(=O)(=O)N1CCCC1=O,5.6
CCOC(=O)N1CC=C2C(C#N)=C(N)C(C#N)(C#N)[C@H](c3ccccc3OCC)[C@H]2C1,-9.1
Cn1ncc(Cl)c1C(=O)Nc1ccc(Cl)cn1,0.0
Cc1cccc(NC(=O)N2CCC(n3nnc4cc(C)ccc43)CC2)c1,0.0
O=C(Nc1nccs1)c1cccc(NC(=O)c2ccco2)c1,-92.9
CC1=CC(C)(C)N(C(=O)Nc2ccccc2)c2ccccc21,0.0
Cc1nn(C(=O)N2CCCCC2)c(C)c1CN1C(=O)c2ccccc2C1=O,1.2
COc1ccc(-c2nc3c(c(=O)n(C)c(=O)n3C)n2CC2CC(c3ccccc3)=NO2)cc1OC (configuration not stated),-40.9
